Measured values from different studies.
Target: PAS domain-containing serine/threonine-protein kinase (PASK, Homo sapiens, UniProt Q96RG2)

Structure (SMILES)	assay	setting	quantity	result
CC/C(=N\NC(=O)NCc1cccc(O)c1)c1ccc(O)c(C)c1O	enzyme activity, inhibitor	0.1 µM	inhibition	-0.2%
COc1cc(Cl)c(C(=O)N[C@@H](CN[C@H]2CC[C@@H](N)CC2)Cc2ccc(C#N)cc2)cc1-c1ccc(CN[C@H](C)c2ccc(C)cc2)o1	enzyme activity, inhibitor	1 µM	remaining activity	72%
CN1CC(Oc2cnc(C#N)cc2-c2ccn3nc(NC(=O)C4CC4)cc3c2)C1	enzyme activity, inhibitor	1 µM	inhibition	-16%
O=C1NC(=O)c2cc(Nc3ccc(F)cc3)c(Nc3ccc(F)cc3)cc21	cell-free assay	0.5 µM	remaining signal	91.3%
Cc1ccc(NC(=O)c2ccc(C)c(C(F)(F)F)c2)cc1C#Cc1nn(C2CCC(O)CC2)c2ncnc(N)c12 (centres unmarked)	cell-free assay	10 µM	remaining signal	113%
Cc1sc(C(=O)NC2COC2)cc1-n1cc(NC(=O)Nc2c(F)cccc2Cl)cn1	enzyme activity, inhibitor	10 µM	remaining activity	96.1%
CCN(CC)CCNC(=O)c1c(C)[nH]c(/C=C2\C(=O)Nc3ccc(F)cc32)c1C	enzyme activity, inhibitor	10 µM	inhibition	19%
COc1cc2ncnc(Nc3ccc(Oc4ccccc4)c(C)c3C)c2cc1OC	enzyme activity, inhibitor	1 µM	inhibition	6%
CNC(=O)c1cc(Oc2ccc(NC(=O)Nc3ccc(Cl)c(C(F)(F)F)c3)cc2)ccn1	enzyme activity, inhibitor	10 µM	inhibition	-9%
CCN(CC)c1ccc(C2=NNC(=O)CC2C)cc1[N+](=O)[O-] (centres unmarked)	enzyme activity, inhibitor	10 µM	remaining activity	98%
N#CCCc1ccc2c(c1)-c1[nH]c3ccc([N+](=O)[O-])cc3c1CC(=O)N2	cell-free assay	0.5 µM	remaining signal	96.9%
Cc1ccc(Nc2nccc(N(C)c3ccc4c(C)n(C)nc4c3)n2)cc1S(N)(=O)=O	enzyme activity, inhibitor	0.3 µM	inhibition	-1%
Cc1cc(NC(=O)c2cccc3cc(-c4cccc5[nH]nc(N)c45)ccc23)ccc1F	enzyme activity, inhibitor	0.1 µM	activity vs control	89%
CC(C)(C)c1nc(-c2cccc(NS(=O)(=O)c3c(F)cccc3F)c2F)c(-c2ccnc(N)n2)s1	enzyme activity, inhibitor, radiometric	1 µM	remaining activity	98%
